According to the EternaBench riboswitch data:

Test system: MS2 coat protein
Test: apparent Kd, MS2 coat protein; higher = weaker binding; RNA-MaP array; FMN 200 µM where present
Outline: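 On Illumina sequencing-chip clusters, designs were transcribed by stalled E. coli RNA polymerase and titrated with SNAP-549-labelled MS2 coat protein (0.7 or 1.5 nM, doubling to 3 µM), without and then with constant ligand, in 100 mM Tris-HCl pH 7.5, 80 mM KCl, 4 mM MgCl2, BSA, DTT, yeast tRNA and Tween-20. Apparent Kd is the median of filtered per-cluster curve fits to green signal normalised to red-channel RNA signal and control-cluster median Fmax.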

[1] = designed as: OFF switch for flavin mononucleotide, no ligand
[2] = ligand present: flavin mononucleotide, designed as: OFF switch for flavin mononucleotide
[3] = designed as: ON switch for flavin mononucleotide, no ligand
[4] = ligand present: flavin mononucleotide, designed as: ON switch for flavin mononucleotide

Sequence | apparent Kd [1] [nM] | apparent Kd [2] [nM] | apparent Kd [3] [nM] | apparent Kd [4] [nM]
CGAUACAUGAGGGUCUCCCAUGACAUGAGGAUCACCCAUGUGCAGGAUAUACGUGUGAUGGUAUAGUAGAAGGGCACUCUAUGU | 29.2 | 36.9 | – | –
AAAAAGGUAGGAUAUACGAAAAAAAAGGGUAGAAAAAAAACACAUGAGGAUCACCCAUGUAGAAGGACCAAAAA | 27.4 | 63 | – | –
GCGUUACAUGAGGAUCACCCAUGUGAGGAUAUGGUGCGGUAGUGUCCUGUCGCGUACUCCAGAAGGCGCGGGUG | 137 | 240 | – | –
CCCUAGGUAGGAUAUACUUGGACUCGGCUGAUGUGCCUAAAACAUGAGGAUCACCCAUGUAGAAGGACUAAGGC | 12.6 | 11.6 | – | –
GAGCCUCCGUAGAAGGCCGCGGAAUUCGAACGCGGAGGAUAUACAUGAGGAUCACCCAUGUGAAAGUGGAAAGAUAAAACGCUU | 12.4 | 30.4 | – | –
GGUAUCGGAGGAGGAUAUGAGCGUAUCGCUGCCUCAGAAGGCCUACUGAUACAUGAGGAUCACCCAUGUUGCGGUAAUCCUACU | 283 | 23.5 | – | –
CGAAGUAGCACAGGAUAUCAUACAUGAGGAUCACCCAUGUCAAGAAACAAAUGAGAAGGGUGCAGACGGUGUUGGAGCUGUUGC | – | – | 192 | 26.6
GGGAGUGGAGGGAAUAACAUGAGGAUCACCCAUGUAUGGGAGAGAAGGCAGGUUGGAGGGCGAUCUGAGGAUAUUUAGACUCUU | – | – | 19.9 | 13.5
UUCGUGUAAGGAUAUACGACCCAUCCCAUUGGGAUGGACACGUAGAAGGUACAUGAGGAUCACCCAUGUGCUCC | 27.3 | 135 | – | –
AACUAACAUGAGGAUCACCCAUGUCAGGAUAUGCAACGAUCGAUCGAUCGAUCGAUCAGCAGAAGGGACACUAA | 20.1 | 36 | – | –
GAUUAUAAGUAAGGAUAUGUAUAUGAAACAUAUACAGAAGGUACAUGAGGAUCACCCAUGUUCUUGCAGCGCGAAUAUGUAAUC | 18.9 | 27.7 | – | –
UAGUGAUUGCAAGGAUAUGCUAGUUUUUAUUUGUGUUUGAUAACAAACAUGAGGAUCACCCAUGUGCAGAAGGUGCUAGAUAUG | – | – | 566 | 510
GUUGACAGCACAGGAUAUGCGCAGUCUAUAUCACAUGAGGAUCACCCAUGUCGGCAACAGACCGAGCAGAAGGGUGCGAGUGUG | – | – | 235 | 39.7
GUAGUGUAGUGAGGAUAUACGAGAUCGAUAGAUCGGCGAUCCAUUAAUACAUGAGGAUCACCCAUGUAGAAGGCACUUCACUAC | 6.01 | 70.7 | – | –
AUUCAGCGAGGAUAUACAGGUUCUGGGUGAGGCUCGGCGAGACAUGAGGAUCACCCAUGUAGAAGGUGCUAGCC | 341 | 284 | – | –
AAAAGACAUGAGGAUCACCCAUGUGAAAACGUAGGAGGAUAUGUCGUGAAAAAAGACUUGACAGAAGGCCUGUGUC | – | – | 97.7 | 30.8
UUAUUAAGUGUGAGGAUAUGCUGGUCCUUGGAUCAGCAGAAGGCACAUGAGGAUCACCCAUGUAAUAUAUUUAU | 103 | 389 | – | –
GUCGAGUGAGGAUAUGGUGAGUAGUGCCAGAGCGCUGCUCACCAGAAGGCACAUGAGGAUCACCCAUGUAUAGC | 16.8 | 29.9 | – | –
AGGAGGAAUGUAGGAUAUAUAUAUAUAUAUAGGCAAAGCGUAUAUAUAUAUAUAGAAGGACAUGAGGAUCACCCAUGUUUCCCU | 9.27 | 8.99 | – | –
GGUACCAUCACAGGAUAUGCUUUCCUUUGGAAAGCAGAAGGGUGUAACAUGAGGAUCACCCAUGUGGUGCCAGGGCGUGAGCCC | – | – | 184 | 13
GGGACUUACGAGAAGGGCUACAUGAGGAUCACCCAUGUAAAUCUUCGGGUAGCAGGAUAUCGGCGGCUACAGGAGGGCCAAGUC | 14.3 | 90.7 | – | –
GCUAUCGGGUGAGGAUAUAUGAUUGUGAUUAAAAUAGAAGGCAUCUCAGAAGACAUGAGGAUCACCCAUGUAGUUAAGAUGGCA | – | – | 34.1 | 22.7
GAACGUGAGACGACCGUGGGUACAUGAGGAUCACCCAUGUGCAGAAGGCGAAUAUGACGAUGUGUCGAGGAUAUGCACAGCUCA | 22.4 | 97.6 | – | –
AAAUCCGAAGGAUAUACAUCAAAAGCAAACUGACCCUCACGACAUGAGGAUCACCCAUGUAGAAGGUUGGAAAU | 20.3 | 18.1 | – | –
AUAAAACAUGAGGAUCACCCAUGUCAACAAAGUCGAGGAUAUGGGCAAAUAAAAUAAGAACCAGAAGGCGAAUUAU | – | – | 210 | 38.6
GUUUCACAUGAGGAUCACCCAUGUGAGGAUAUGGAUUUGUUAACCGUAGUUAAUAGAUCCAGAAGGCGCGUGAU | 62.4 | 68.2 | – | –
AGGUACGGUCGAUCAUAUCAAGGUAGAAGGCGACUGGGAAUGUGAGACAUGAGGAUCACCCAUGUCGAGGAUAUACCUGAAAGU | 88.9 | 50.1 | – | –
GUGCCUUGGGAGAAGGCCCAAUGCAAAGCAUCGGGAGGAUAUUCAUAUAAUAAAUAAACAUGAGGAUCACCCAUGUGGCACAAA | – | – | 447 | 33

Sequence | apparent Kd [1] [nM] | apparent Kd [2] [nM] | apparent Kd [3] [nM] | apparent Kd [4] [nM]
CUACGAGCGCCACAGGAUAUACUGAGACUCACAUGAGGAUCACCCAUGUCCAAUUCUCCCAAAUAGUAGAAGGGUGACGCGCUCG | – | – | 699 | 53.3
AUUUUGCUCGCAGGAUAUCAGGAAAUGUUGAUCUUCUGUAUCUCCUACAUGAGGAUCACCCAUGUUGAGAAGGGCGAUGGCAAU | 106 | 358 | – | –
GAAAACAGAGGAUAUACAUAAGCUAGACGAAAGUCUAGCAAACAUGAGGAUCACCCAUGUAGAAGGCUGAAGAA | 37.6 | 36.3 | – | –
AAAAACGGAGGAUAUACAAAUUAAGGAAGAAAACACGAAAAACAUGAGGAUCACCCAUGUAGAAGGCCGGAAAA | 22.6 | 28.2 | – | –
ACAGGACCAGUCAGGAUAUGCAGGCGAAUCUGCUUGUAGAAGGGACAUGAGGAUCACCCAUGUGCCGUGGGAUU | 19.6 | 31.4 | – | –
GUAGUUGUGUGGUUGAGGAUAGGGCAGGAUAUACAUGAGGAUCACCCAUGUGAAGCGGGAAGGAGGUAGAAGGGCCAACGUCAU | 13.7 | 10.9 | – | –
UCGACGAAAGUCGAACGAUGUAGCAGAAGGACAUGAGGAUCACCCAUGUCAGCUGUAACAGCCAUGUAGGAUAUGCUACAUCGA | 3.96 | 5.54 | – | –
AGGUACAUGAGGAUCACCCAUGUAAGAGCCCUCAUGCGAUGUAGAAGGAUAAUGCGAGAAGAGCUAUAGGAUAUACAUGAGAAA | 156 | 139 | – | –
UUGAGGUGCAAGAAGGAUCACAUGAGGAUCACCCAUGUGAUGUGAAGUCUCGAGAUUUUAUAUCGAUAGGAUAUUGCACCGAAC | – | – | 5.13 | 5.33
GAGCCCGAUGAGAAGGGUUACAUGAGGAUCACCCAUGUCGACCUUGGCGUAACAGGAUAUCAUCGAGCUCUGUGCGUUGACCCA | 25.5 | 132 | – | –
AUGAAAGUAACACAGGAUAUCGAGGAUACAACAUGAGGAUCACCCAUGUACAUACGAACGUAUAACGAGAAGGGUGGAUGAUCUUC | – | – | 244 | 639
AUAUCUUAUGAGAAGGCGAUCAUGAAACAUGAUCGAGGAUAUCAUGUAAACAUGAGGAUCACCCAUGUAUGGGUAUUAUGGUAU | – | – | 89.4 | 57
AAAACAUGAGGAUCACCCAUGUAAAGAUCUGUUAAUAGAAGUGAGGAUAUACUAAAUUUUAGGUAGUAGAAGGCACUGGGUACA | – | – | 23.4 | 27.4
UGUCCAUAGCAGAAGGACAUAAAUACAUGACCAAACAUGAGGAUCACCCAUGUAGGAUAUGCUAUGGACUAAGAGCGAAAGCUC | 6.6 | 9.31 | – | –
CUAUUCCGAGGAUAUACAUGAGGAUCACCCAUGUCGGGCCUCUGCGUUUAGCGCGAAAGUAGAAGGUGGGUUUC | 34.5 | 33.6 | – | –
GACCCUAAUGAGAAGGUGUGUAUAAAUUAUAUACAAGGAUAUCGGUCGAGCGUGUUGACAUGAGGAUCACCCAUGUUGAGGGUU | – | – | 26.8 | 10.4
AUGAGGUCAGGAUAUGCAUGGCGGGACUUGCGUCGUGGCGUGCAGAAGGGACAUGAGGAUCACCCAUGUGGACC | 36.4 | 39.5 | – | –
GGAUAGGACAGAGGAUAUACGUGCUAGAGAUACUAACAAAAUUUCCUCACAUGAGGAUCACCCAUGUAGAAGGCUGUCCUAUCG | 193 | 187 | – | –
AUGCUAUAUGUAGGAUAUUCAAAGAAAGAGAAUGAAGAAGGACAUGAGGAUCACCCAUGUAAAAUGUAGAUAGAUAUCAUACAU | 18 | 14 | – | –
UUAAAUCAUGUAGGAUAUGCAUGGCGAAGCUACGCAGAAGGACAUGAGGAUCACCCAUGUGCUAGCGUCUGGAAACAGAUGCAA | 56 | 269 | – | –
GUCAGCAAAUAAGGAUAUACAACACUGCUUCGGCAGUGUAUUAAGAUCACAUGAGGAUCACCCAUGUAGAAGGUAUAAGCUGAU | 6.98 | 24.5 | – | –
GUGCCUAACUAGAAGGCAGUAUGCAAAGCAUUCUGAGGAUAUGGGUUCCGGAAACGGACAUGAGGAUCACCCAUGUGGCACAAA | – | – | 312 | 20.3
GCACUUAAGUUAGGAUAUGGAUCGGAAAACGAUCCAGAAGGAAUAUGGGAACAUGAGGAUCACCCAUGUUCCACAAACAAGUGC | – | – | 55.4 | 29
CAGUACUGAGGAUAUACAUGAGGAUCACCCAUGUGUUCCAGCUAGGAAACUAGCAUAAGUAGAAGGCAGUACUG | 21.2 | 354 | – | –
CGGUUGUCAGGAUAUACGAACAUGUCGCCAGAUGUCAUGGUACAUGAGGAUCACCCAUGUAGAAGGGAGGAGGU | 135 | 80 | – | –
GGUAGAGAGCAGGAUAUCUUGGGUAAGUAUCGUAGAGAAGGGCUCACAUGAGGAUCACCCAUGUGGUCCUAGAU | 12.1 | 24.8 | – | –
GGAUGAGAAACUCAUCCAAAUCGAACAUGAGGAUCACCCAUGUAGGAUAUGCUACUCAAAGAGUAGCAGAAGGACAUGUGCUUU | 35 | 232 | – | –
